Screening results (PubChem BioAssay)
Compounds with a hit are over-represented: about 7.6% of the library has one in this group of screens.
hDAT+cocaine = human DAT dopamine uptake with cocaine, either direction | LLC-PK1 hDAT cells, [14C]-dopamine uptake with cocaine IC80; actives deviate in either direction | 1.3% of 110,000 active | Q01959 | B-score at 10 µM;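 active means Z score or B-score, a plate-position-corrected score, falls beyond the plate's 99.7% confidence bounds, in either direction; inactive means both scores lie inside the 99.7% bounds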;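 further: scored against the spread of the other compound wells on the same plate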
Target sequence (Q01959 whole entry, looked up): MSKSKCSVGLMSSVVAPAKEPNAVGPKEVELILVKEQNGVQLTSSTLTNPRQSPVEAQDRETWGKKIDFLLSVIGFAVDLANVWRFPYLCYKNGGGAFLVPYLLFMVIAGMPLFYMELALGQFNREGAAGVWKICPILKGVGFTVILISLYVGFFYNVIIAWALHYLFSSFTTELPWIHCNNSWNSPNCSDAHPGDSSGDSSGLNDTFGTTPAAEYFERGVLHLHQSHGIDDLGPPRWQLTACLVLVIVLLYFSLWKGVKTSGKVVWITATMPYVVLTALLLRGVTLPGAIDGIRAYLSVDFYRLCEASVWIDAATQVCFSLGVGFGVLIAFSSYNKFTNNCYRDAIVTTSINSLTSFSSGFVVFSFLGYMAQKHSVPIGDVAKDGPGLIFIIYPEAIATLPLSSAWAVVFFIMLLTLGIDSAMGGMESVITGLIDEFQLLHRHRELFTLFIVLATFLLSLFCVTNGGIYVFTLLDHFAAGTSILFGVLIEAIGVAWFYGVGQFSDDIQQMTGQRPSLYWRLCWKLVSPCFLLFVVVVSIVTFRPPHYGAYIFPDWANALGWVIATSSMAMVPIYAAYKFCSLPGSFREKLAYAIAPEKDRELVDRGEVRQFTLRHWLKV
M1 ag = agonists of M1 muscarinic receptor | CHO-M1 cells, Fluo-4 calcium fluorescence, agonist mode; active compounds read high | B-score at 10 µM | 3% of 64,000 active;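 active means fluorescence rise, raw or as B-score row- and column-corrected plate score, outside the 99.7% band of its plate's samples, either direction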
HEK293 NFkB inh = lowers PMA/ionomycin-induced NF-kB signal in HEK293 cells | inhibition, % at 3 µM | 0.21% of 62,000 active | HEK-293 NF-kB luciferase reporter, luminescence | AID 465;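 active means inhibition above the mean of all tested compounds plus 3 SD, cut at about 40% in these data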;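 further: 0% = stimulated DMSO wells and 100% = 10 µM reference inhibitor 5653914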
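Material: HEK-293 cells with stable firefly luciferase reporter driven by four HIV NF-kB elements / Also added: PMA plus ionomycin mix as NF-kB-activating stimulus / Compound dosing: 3 µM once, 0.30% DMSO / Times: 1 h pretreatment, 16 h stimulation, 37 °C / Signal: luminescence / Evaluation: per-plate % inhibition versus controls / Benchmarks: DMSO and 10 µM reference inhibitor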
D1 mod = allosteric modulators of human D1 dopamine receptor | B-score at 10 µM | HEK293 D1, CRE-luciferase, dopamine EC30 potentiation; actives deviate in either direction | P21728 | 5.9% of 58,000 active;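 active means luminescence count or its row- and column-corrected plate score outside the 99.7% band of the plate's sample wells, on either side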
Jurkat viability = reduces viability or proliferation of Jurkat cells; Jurkat E6.1 viability, ATP luminescence, 48 h; AID 463; inhibition, % at 4 µM; 1.2% of 56,000 active;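 active means inhibition above the mean inhibition of all tested compounds plus 3 SD, cut at about 28% in these data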
M1 antag = antagonists of rat M1 muscarinic receptor; P08482; CHO-M1 cells, Fluo-4 calcium, ACh EC80 antagonist mode; active compounds read low; B-score at 10 µM; 3.4% of 64,000 active;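 active means calcium fluorescence response, raw or row-and-column corrected B-score, differing from the plate sample mean either way at a set confidence level, mostly lower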
D1 mod confirm = D1 receptor (human) allosteric modulation, confirmed. shares compounds with D1 mod. HEK293 D1 CRE-luciferase, dopamine EC30 potentiation; active compounds read high. luminescence at 10 µM. 88% of 2,200 active;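 active means luminescence in either of two replicates above the same-plate mean plus 3 SD of the low-dose dopamine control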
D1 no dopamine = D1 (human) signaling in absence of dopamine | shares compounds with D1 mod | HEK293 D1 CRE-luciferase, luminescence, no dopamine; active compounds read high | luminescence at 10 µM | 0.8% of 1,900 active | AID 646; in the data active means luminescence above about 3900
Isoprot counter = counter-screen for D1 modulators: isoproterenol response in HEK293 cells. shares compounds with D1 mod. HEK293 D1 CRE-luciferase, isoproterenol EC30 counter-screen. calls only at 10 µM. 63% of 2,200 active. AID 647;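 active means luminescence in either replicate above plate mean of wells with a partly effective reference agonist dose plus 3 SD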;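 further: isoproterenol raises cAMP through native beta-adrenoceptor Gs so signal bypasses D1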
Active calls of the source: *; i = inactive; · = no result shown; + = active, no number.

SMILES | hDAT+cocaine | M1 ag | HEK293 NFkB inh | D1 mod | Jurkat viability | M1 antag | D1 mod confirm | D1 no dopamine | Isoprot counter
CCOC(=O)Cn1c2ccccc2c2nc3ccccc3nc21 | 0.983 | 0.00647 | 1.8 | 4.77* | -8.7 | -0.239 | 14192* | 1640 | i
CCC(Sc1nc(=O)cc(N)n1CCc1ccccc1)C(=O)Nc1ccccc1C#N (stereo not drawn) | 0.658 | -0.941 | 1.9 | 5.2* | -0.8 | 0.368 | 3424* | 1792 | i
O=C(c1ccco1)N1CCN(C(c2ccccc2Cl)c2nnnn2Cc2cccs2)CC1 (stereo not drawn) | 0.391 | 0.203 | 21.8 | -1.67 | 1.6 | -1.1 | · | · | ·
CCCCOCCCNC(=O)c1cccs1 | 0.00694 | -0.765 | 10.1 | 0.0558 | 2.7 | -0.838 | · | · | ·
CCCn1c(SCc2ccc(Cl)cc2)nc2c1c(=O)[nH]c(=O)n2C | 0.0494 | 1.68 | 18.0 | 5.24* | 4.7 | -0.123 | 11480* | · | +
Cn1c(=O)c2c(=O)cc(NNC(=O)C(C)(C)C)[nH]c2n(C)c1=O | -0.0717 | · | · | · | · | · | · | · | ·
COc1ccc(OC)c(C(c2nnnn2Cc2ccccc2)N2CCN(C)CC2)c1 (stereo not drawn) | -0.431 | -0.129 | 7.3 | 0.028 | -6.6 | 0.0981 | · | · | ·
O=S(=O)(/N=C(/Nc1cc(N2CCOCC2)ncn1)c1ccccc1)c1ccccc1 | -0.299 | -0.285 | -10.7 | 0.504 | -1.1 | -0.361 | · | · | ·
O=c1nc(-c2ccccc2)c2cc(Cl)ccc2[nH]1 | 0.0126 | 0.605 | 19.0 | 6.7* | 1.1 | 0.505 | 9072* | · | +
N#C/C(=C\C1CC=CCC1)c1nc2ccccc2[nH]1 (stereo not drawn) | -1.04 | -1.09 | 7.8 | -1.2 | 5.1 | 0.971 | · | · | ·
COc1ccc(NC(=O)CSC2=NC(=O)CC(C)=N2)cc1 | 0.0119 | -0.482 | -29.3 | · | -7.4 | -0.699 | · | · | ·
COc1ccc(C2(C)NC(=O)N(Cc3cc(Cl)cc4c3OCOC4)C2=O)cc1OC (stereo not drawn) | 0.546 | 0.626 | 11.7 | 10.4* | 4.7 | 0.104 | 22312* | 1836 | +
CCOc1ccc(-n2cc(C(=O)NCc3ccco3)c3cc(OC)c(OC)cc3c2=O)cc1 | -0.801 | 0.0424 | 20.6 | -1.8 | 8.9 | 0.425 | · | · | ·
O=C(CCNc1cccc(C(F)(F)F)c1)c1ccco1 | 0.407 | 0.357 | · | 0.012 | · | 0.585 | · | · | ·
Cc1nnc(N(Cc2ccccc2)C(=O)c2cnccn2)s1 | 0.841 | -0.117 | 3.2 | 0.762 | -0.9 | -0.397 | · | · | ·
CCC1(C)Cc2c(C#N)c(N)sc(=S)c2CO1 (stereo not drawn) | 0.856 | -0.319 | · | 20.1* | · | -0.00461 | 18368* | 1660 | +
CCCn1c2ccccc2c2nc3ccccc3nc21 | -0.0152 | 1.12 | -0.3 | 5.71* | -0.6 | 0.408 | 12892* | 1720 | +
CCCc1cc(=O)[nH]c(NCc2ccc(Cl)cc2)n1 | 0.588 | 1.38 | 2.5 | 2.85* | 10.3 | 0.225 | 8064* | 1432 | i
CCn1c(COc2cccc(OC)c2)nnc1SCC(=O)Nc1cc(OC)ccc1OC | 1.65 | -0.00517 | 14.5 | 0.379 | 3.1 | -0.0744 | · | · | ·
CCOC(=O)c1sc2ccc(S(=O)(=O)N3CCOCC3)cc2c1N | -0.985 | 0.0438 | 0.0 | 6.65* | · | 0.275 | 5484 | · | +
COc1ccc(-c2noc(CSc3ccccc3)n2)cc1OC | 2.12 | 0.228 | -4.3 | 9.38* | -1.6 | -0.42 | 8800* | 1600 | +
Cc1nnc2c(NC(C)C)nc3ccccc3n12 | -0.312 | -0.0247 | · | 15.8* | · | 0.00621 | 12020* | 1592 | +
CCn1c(Sc2nc(C)nc3scc(-c4cccs4)c23)n[nH]c1=O | 3.02 | 2.31 | 20.4 | 8.1* | 13.6 | -0.159 | 15492* | 1856 | +
COc1ccc(CSc2nnnn2Cc2ccccc2)cc1OC | 1.02 | -0.0879 | 14.5 | 3.64* | 0.7 | 0.965 | 15068* | 1692 | +
O=C1N(CN2CCN(c3cccc(Cl)c3)CC2)c2ccccc2C12OCCCO2 | -0.463 | 0.167 | 8.7 | 2.4* | -7.7 | 0.101 | 3096* | 1476 | i
SMILES | hDAT+cocaine | M1 ag | HEK293 NFkB inh | D1 mod | Jurkat viability | M1 antag | D1 mod confirm | D1 no dopamine | Isoprot counter
CC(=O)n1c2ccccc2c2nc(NC(C)C)sc21 | 0.773 | 2.55 | 3.7 | 6.35* | -3.3 | 0.0152 | 8636* | 1696 | +
COc1ccc(Cn2nnnc2C(c2cccs2)N2CCCCCC2)cc1 (stereo not drawn) | -1.6 | · | · | · | · | · | · | · | ·
CCOCCCNC(=O)c1cc2c(-c3ccc(Cl)cc3)nn(C)c2s1 | 0.729 | -0.148 | 8.9 | 0.181 | 4.7 | 0.577 | · | · | ·
Cc1cc(-n2nc(C)cc2C)nc(N)n1 | -0.083 | 0.257 | 4.7 | 5.59* | -6.1 | 0.191 | 10308* | · | +
COc1ccc(CNC(=O)CN(CC2CCCO2)C(=O)CNS(=O)(=O)c2ccc(C)cc2)cc1 (stereo not drawn) | 0.998 | -0.403 | 5.7 | 0.039 | -5.4 | 0.735 | · | · | ·
COc1cc(CN(C)CC(=O)c2[nH]c(C)c(C(C)=O)c2C)ccc1OC(F)F | 1 | 1.49 | 22.8 | 5.02* | 22.5 | -1.75 | 7936* | 1244 | +
CCOC(=O)Cc1nn(CCc2ccccn2)c(=O)c2ccccc12 | -0.0731 | 0.167 | 3.5 | -0.0424 | -3.8 | -0.0445 | · | · | ·
N#Cc1c(-c2ccccc2Cl)cc(C2CC2)nc1N | -0.629 | 3.61 | · | 14.8* | · | -0.0328 | 20296* | 1408 | +
O=C(O)c1ccc(COc2ccc(CO)cc2Cl)cc1 | -0.78 | 0.784 | -7.5 | -0.0792 | 4.3 | -0.824 | · | · | ·
CCCCn1c2nc3ccccc3nc2c2c(=O)n(C(C)CC)cnc21 (stereo not drawn) | 0.757 | 0.445 | -0.6 | 10.5* | -2.1 | -1.58 | 11776* | 1928 | i
O=C(CCC(=O)NNC(=O)Nc1ccc(Cl)cc1)NCc1ccccc1 | -1.32 | · | · | · | · | · | · | · | ·
CC(C#N)Sc1nc2ccccc2c(=O)n1-c1ccccc1 (stereo not drawn) | 0.0192 | 2.07 | 16.0 | 9.23* | 7.6 | -1.03 | 22624* | 1776 | +
CCCCN(N=Nc1nonc1OC)c1nonc1OC | -0.0276 | · | · | · | · | · | · | · | ·
COc1ccc(-c2nnc(SC(C)C(=O)Nc3nccs3)n2-c2ccccc2)cc1OC (stereo not drawn) | 0.688 | 0.737 | -6.3 | 0.0208 | 4.1 | -0.928 | · | · | ·
CCCCn1c2nc3ccccc3nc2c2c(=O)n(CC(C)C)cnc21 | · | 0.0977 | · | · | · | -1.46 | · | · | ·
O=C(COC(=O)c1cn(-c2ccccc2)nc1-c1cccs1)NC1CC1 | 0.53 | -0.987 | 7.8 | · | -0.3 | -1.63 | · | · | ·
O=C(Nc1c2ccccc2nc2ccccc12)C(Cl)(Cl)Cl | -0.525 | · | · | · | · | · | · | · | ·
Cc1ccc(NC2=C/C(=N\S(=O)(=O)c3cccs3)c3ccccc3C2=O)c(C)c1 | -0.327 | · | · | · | · | · | · | · | ·
